IDH1 mut inh: blocks human IDH1 R132H reductase activity | diaphorase/resazurin fluorescence, 60 min | O75874 | 70,000 tested, 0.18% active | AID 624101 | inhibition, % at 10 µM; in the data active = inhibition above about 34%; inconclusive = no clear call, values can overlap the other calls; inactive = below about 11%
KDM4C inh: KDM4C (human) demethylase inhibition. Q9H3R0. GST-KDM4C 2-372, H3K9me3 peptide, LANCE TR-FRET. inhibition, % at 12.5 µM. 96,000 tested, 0.15% active. AID 720574;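 active = mean replicate inhibition above about 25%, with at least 55% of replicates also reaching it, limit read from the data, passing the limit was not always enough; inconclusive = only one of those two conditions met; inactive = neither condition met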
Target sequence (Q9H3R0 2-372 limits assumed): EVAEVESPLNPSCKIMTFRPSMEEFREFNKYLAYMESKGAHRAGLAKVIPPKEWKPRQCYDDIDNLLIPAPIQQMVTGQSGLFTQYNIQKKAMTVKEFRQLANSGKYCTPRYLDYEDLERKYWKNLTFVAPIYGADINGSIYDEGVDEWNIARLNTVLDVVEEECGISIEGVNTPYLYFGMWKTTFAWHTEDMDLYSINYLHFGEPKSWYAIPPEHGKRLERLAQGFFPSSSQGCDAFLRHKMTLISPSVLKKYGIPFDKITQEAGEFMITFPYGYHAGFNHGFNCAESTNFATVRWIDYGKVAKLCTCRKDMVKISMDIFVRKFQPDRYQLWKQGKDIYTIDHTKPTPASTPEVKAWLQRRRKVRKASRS
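System: N-terminal GST-fused human GASC-1 (KDM4C) fragment, residues 2-372 / Amount: 10 nM GST-KDM4C in enzyme reaction / Also added: H3K9me3 peptide with Fe(II)/2OG / Times: 30 min demethylation and 1 h detection at room temperature / Signal: LANCE TR-FRET / Read-out basis: Fall in 671/618 emission ratio as inhibition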
T cruzi growth-1: inhibitors of T. cruzi proliferation. T. cruzi beta-gal in NIH3T3, GalScreen luminescence, 90 h. 77,000 tested, 5.9% active. inhibition, % at 8.34 µM;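 active = mean inhibition above about 93%, with at least 55% of replicates each passing it, limit read from the data, passing the limit was not always enough; inconclusive = only one of those two conditions holds; inactive = neither condition holds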
T cruzi growth-2: Trypanosoma cruzi proliferation inhibition; T. cruzi beta-gal in NIH3T3, GalScreen luminescence, 90 h; 5,600 tested, 72% active; inhibition, % at 8.35 µM; shares compounds with T cruzi growth-1;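 active = mean replicate inhibition above about 95% and at least 55% of replicates individually reaching it, limit read from the data; inconclusive = only one of the two criteria is met; inactive = neither criterion is met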
T cruzi growth-3: blocks T. cruzi growth in NIH3T3 host cells; shares compounds with T cruzi growth-1; T. cruzi beta-gal in NIH3T3, GalScreen luminescence, 90 h; inhibition, % at 2.09 µM; 5,600 tested, 21% active;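 active = mean inhibition above about 95%, with at least 55% of replicates also reaching it, limit read from the data; inconclusive = meets just one of the two conditions; inactive = meets neither condition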
NIH3T3 tox: kills mouse NIH/3T3 fibroblasts. shares compounds with T cruzi growth-1. NIH/3T3 viability, CellTiter-Glo ATP luminescence, 90 h. cytotoxicity (signal decrease), % at 8.35 µM. 5,600 tested, 14% active. AID 651742;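 active = mean signal decrease across replicates above about 35% based on untreated-well scatter, with enough replicates individually passing, limit read from the data; inconclusive = no rule stated though some were filed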
NIH3T3 tox 2: NIH/3T3 (mouse) viability loss; inhibition, % at 24.9 µM; NIH/3T3 viability, CellTiter-Glo ATP luminescence, 90 h; shares compounds with T cruzi growth-1; 5,600 tested, 56% active; AID 651744;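 active = mean loss of cell viability signal at or above a set limit, and enough replicates individually reaching it; inconclusive = meets only the mean limit or only the replicate share; inactive = meets neither condition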
Numbers stand for hits; . = inactive; ? = inconclusive; / = no result given. This is one part of a sample in which hits are shown more often than they occur.

SMILES	IDH1 mut inh	KDM4C inh	T cruzi growth-1	T cruzi growth-2	T cruzi growth-3	NIH3T3 tox	NIH3T3 tox 2
Cc1cc(C)c(NC(=O)CN(c2cccc(Br)c2)S(C)(=O)=O)c(C)c1	.	/	/	/	/	/	/
CCn1c(SCC(=O)Nc2ccc(Br)c(Cl)c2)nnc1-c1ccccc1F	.	/	/	/	/	/	/
C[C@@H]1CN([C@H](C)CO)S(=O)(=O)c2ccc(-c3ccc(C#N)cc3)cc2O[C@@H]1CN(C)Cc1cccc(F)c1	.	.	/	/	/	/	/
C/C=C/C=C/C(=O)c1cc(C)c(O)c(C)c1O	.	/	/	/	/	/	/
O=C(Cc1ccncc1)N1CC[C@@H]2[C@H]1c1cc(-c3ccccc3F)ccc1N[C@@H]2CO	/	.	118	99	.	.	.
C[C@H]1CN([C@@H](C)CO)C(=O)c2cccc(NC(=O)Nc3cccc4ccccc34)c2O[C@@H]1CN(C)C(=O)Nc1ccc(F)cc1	.	.	.	/	/	/	/
CCC(=O)N(C)C[C@H]1Oc2cc(C#CC3CCCCC3)ccc2S(=O)(=O)N([C@@H](C)CO)C[C@H]1C	/	.	.	/	/	/	/
C[C@@H]1CN([C@H](C)CO)S(=O)(=O)c2ccc(C#Cc3cccc(F)c3)cc2O[C@H]1CN(C)S(=O)(=O)c1cn(C)cn1	.	.	.	/	/	/	/
O=C(C[C@@H]1CC[C@@H]2[C@H](COC[C@@H](O)CN2S(=O)(=O)c2ccc(F)cc2)O1)NCC1CC1	/	.	.	/	/	/	/
Cc1ccccc1-c1ccc2c(c1)O[C@@H](CN(C)C(=O)Nc1ccc(C(F)(F)F)cc1)[C@H](C)CN([C@H](C)CO)S2(=O)=O	.	.	100.9	.	98.3	51.2	103.7
CCN(CC(=O)Nc1cccc(F)c1)S(=O)(=O)c1ccc(C)cc1	.	/	/	/	/	/	/
CCNC(=O)[C@@H]1[C@@H](CO)[C@@H]2Cn3c(cccc3=O)[C@H]1N2C(=O)Nc1cc(F)ccc1F	/	.	/	/	/	/	/
CCN(CC(=O)Nc1cccc(OC)c1)S(=O)(=O)c1ccc(Cl)cc1	.	/	/	/	/	/	/
O=C(C[C@H]1CC[C@H]2[C@@H](COC[C@H](O)CN2C(=O)Nc2ccc(C(F)(F)F)cc2)O1)NC1Cc2ccccc2C1	/	.	120.6	105.2	.	51.3	106.7
O=C(C[C@@H]1CC[C@@H]2[C@H](COC[C@H](O)CN2C(=O)Nc2ccc(Cl)c(Cl)c2)O1)NCc1ccccc1	/	.	.	/	/	/	/
CC(C)c1ccc(NC(=O)C[C@H]2CC[C@H]3[C@@H](COc4ccc(NC(=O)Nc5ccc(F)c(F)c5)cc4C(=O)N3C)O2)cc1	/	/	100	103	.	.	?
CCc1cnc(N2[C@@H](C#N)[C@H](c3ccc(C4=CCCCC4)cc3)[C@@H]2CO)s1	/	.	.	/	/	/	/
O=C(C[C@H]1CC[C@@H]2[C@H](COC[C@H](O)CN2C(=O)Nc2ccc(Cl)c(Cl)c2)O1)NCc1ccc(Cl)c(Cl)c1	/	.	106	96	.	.	104
CN(C)c1ccc2c(c1)[C@H]1C[C@H](CC(=O)NCc3ccc4c(c3)OCO4)O[C@H](CO)[C@H]1O2	.	.	.	/	/	/	/
COc1cccc(-c2ccc([C@@H]3[C@@H](CO)N4CCCCN(S(=O)(=O)c5cccs5)C[C@H]34)cc2)c1	/	.	.	/	/	/	/
C[C@@H]1CCCCO[C@@H](CN(C)S(=O)(=O)c2cccs2)[C@H](C)CN([C@@H](C)CO)C(=O)c2cc(N(C)C)ccc2O1	.	.	.	/	/	/	/
COc1ccc(NC(=O)Nc2ccc3c(c2)C(=O)N([C@@H](C)CO)C[C@H](C)[C@@H](CN(C)Cc2ccc(Cl)c(Cl)c2)OCCCC[C@@H](C)O3)cc1	.	.	126	102	114	.	.
C[C@@H]1CCCCO[C@@H](CN(C)Cc2ccncc2)[C@H](C)CN([C@H](C)CO)C(=O)c2cc(NS(=O)(=O)c3ccc(Cl)cc3)ccc2O1	.	.	?	96	.	.	.
COc1ccccc1C#Cc1ccc2c(c1)O[C@@H](CN(C)Cc1ccccc1)[C@@H](C)CN([C@@H](C)CO)S2(=O)=O	.	.	122.2	103.9	105.9	.	.
Cc1cccc(CSc2nc3c(c(=O)[nH]2)C(C(C)C)C2=C(CC(C)(C)CC2=O)N3)c1 (stereo unspecified)	.	/	/	/	/	/	/
SMILES	IDH1 mut inh	KDM4C inh	T cruzi growth-1	T cruzi growth-2	T cruzi growth-3	NIH3T3 tox	NIH3T3 tox 2
C[C@@H]1CCCCO[C@H](CN(C)C(=O)C2CCCCC2)[C@H](C)CN([C@@H](C)CO)C(=O)c2cc(NS(C)(=O)=O)ccc2O1	.	.	100	.	.	.	.
Cc1noc(C)c1NC(=O)Nc1ccc2c(c1)C(=O)N(C)[C@@H]1CC[C@H](CC(=O)N[C@H]3CCN(Cc4ccccc4)C3)O[C@H]1CO2	/	.	104	?	.	.	.
C[C@H](CO)N1C[C@H](C)[C@H](CN(C)Cc2ccncc2)OCCCC[C@H](C)Oc2ccc(NC(=O)Cc3ccccc3)cc2C1=O	.	.	103	96	.	.	.
C[C@@H]1CCCCO[C@H](CN(C)S(=O)(=O)c2ccc(Cl)cc2)[C@H](C)CN([C@@H](C)CO)C(=O)c2cc(NC(=O)Nc3cccc4ccccc34)ccc2O1	.	.	100.5	109.2	103.8	.	.
COc1ccc(-c2cc(=O)oc3cc(OC(C(=O)O)c4ccccc4)ccc23)cc1 (stereo unspecified)	.	/	/	/	/	/	/
C[C@@H]1CN([C@H](C)CO)C(=O)c2cc(NC(=O)Nc3cccc4ccccc34)ccc2O[C@@H](C)CCCCO[C@H]1CN(C)S(=O)(=O)c1ccc(Cl)cc1	.	.	.	/	/	/	/
C[C@H](CO)N1C[C@H](C)[C@H](CN(C)Cc2ccccc2)OCCCC[C@H](C)Oc2ccc(NC(=O)Nc3cccc4ccccc34)cc2C1=O	.	.	117.2	.	.	.	93.1
Cc1noc(C)c1NC(=O)Nc1ccc2c(c1)C(=O)N(C)[C@@H]1CC[C@H](CC(=O)N[C@@H]3CCN(Cc4ccccc4)C3)O[C@@H]1CO2	/	.	.	/	/	/	/
COC(=O)c1ccccc1NC(=O)c1ccc(NC(=O)CSc2ccc(C)cc2)cc1	.	/	/	/	/	/	/
C[C@H]1CN([C@@H](C)CO)C(=O)c2cccc(NC(=O)c3nc4ccccc4s3)c2O[C@@H]1CN(C)Cc1ccccc1	/	.	.	/	/	/	/
C[C@H](CO)N1C[C@H](C)[C@@H](CN(C)C(=O)C2CCCCC2)OCCCC[C@H](C)Oc2ccc(NS(C)(=O)=O)cc2C1=O	/	.	.	/	/	/	/
CCCC#Cc1ccc2c(c1)O[C@H](CN(C)S(=O)(=O)c1cccc(OC)c1)[C@H](C)CN([C@H](C)CO)S2(=O)=O	.	.	121	103	98	.	25
C[C@H](CO)N1C[C@H](C)[C@@H](CN(C)Cc2ccccc2F)Oc2cc(C#CCN(C)C)ccc2S1(=O)=O	.	.	105	105	.	55	104
COc1ccccc1NC(=O)CSc1ncnc2sc(-c3ccccc3)cc12	.	/	/	/	/	/	/
CC1CCc2c(sc(NC(=O)c3cc(-c4cccnc4)nc4ccc(Cl)cc34)c2C(N)=O)C1 (stereo unspecified)	.	/	/	/	/	/	/
C[C@@H]1CN([C@@H](C)CO)S(=O)(=O)c2ccc(C#Cc3ccncc3)cc2O[C@H]1CN(C)S(=O)(=O)c1ccc(F)cc1	.	.	.	/	/	/	/
